In ChEMBL document CHEMBL1122866, “3-Phenyl-1-indanamines. Potential antidepressant activity and potent inhibition of dopamine, norepinephrine, and serotonin uptake” (J Med Chem, 1985):
Several values for one entry are separate records, joined by “and”; a condition that tells them apart may be missing. Equal values may be shown once.

Organism: Mus musculus
Experiment: Antagonistic activity against 5-HTP induced potentiation in mice
Format: functional
Details: not given
Outline: (§1)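 Mice dosed intraperitoneally; the result is reported as the ED50 in μmol/kg with a range in parentheses. Test compounds are racemates of >95% isomeric purity by TLC.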

Compound	ED50
CNC1CC(c2ccc(Cl)c(Cl)c2)c2ccc(O)cc21 (stereo in doubt; 54)	> 128 µmol/kg
CNC1CC(c2ccc(F)c(F)c2)c2ccccc21 (stereo in doubt; 68)	63 µmol/kg
CN(C)C1CC(c2ccc(Cl)cc2Cl)c2ccccc21 (stereo in doubt; 49)	19 µmol/kg
CCCNC1CC(c2ccc(Cl)c(Cl)c2)c2ccccc21 (stereo in doubt; 88) [listing 1 of 2 here]	> 112 µmol/kg
Clc1ccc(C2CC(NCc3ccccc3)c3ccccc32)cc1Cl (stereo in doubt; 93)	47 µmol/kg
CN1CCN(C2CC(c3ccc(Cl)c(Cl)c3)c3ccccc32)CC1 (stereo in doubt; (-)-102)	> 89 µmol/kg
CNC1CC(c2ccc(Cl)c(Cl)c2)c2ccc(F)cc21 (stereo in doubt; 76)	15 µmol/kg
CN(C)C1CC(c2ccccc2)c2ccccc21 (stereo in doubt; 59)	> 36 µmol/kg
CN1CCN(C2CC(c3ccc(Cl)c(Cl)c3)c3ccccc32)CC1 (stereo in doubt; 102)	> 89 µmol/kg
CNC1CC(c2cccc(Cl)c2)c2ccccc21 (stereo in doubt; 39)	92 µmol/kg
CN1CCN(C2CC(c3ccc(Cl)c(Cl)c3)c3ccccc32)CC1 (single isomer, unassigned; (+)-101)	> 91 µmol/kg
CNC1CC(c2ccc(Cl)cc2Cl)c2ccccc21 (stereo in doubt; 48)	67 µmol/kg
Clc1ccc(C2CC(NCCc3ccccc3)c3ccccc32)cc1Cl (stereo not drawn) [listing 1 of 2 here]	> 85 µmol/kg and 142 µmol/kg
CNC1CC(c2ccc(F)c(Cl)c2)c2ccccc21 (stereo in doubt; 43)	47 µmol/kg
CN(C)C1CC(c2ccc(F)cc2)c2ccc(C(F)(F)F)cc21 (stereo in doubt; 82)	101 µmol/kg
CCNC1CC(c2ccc(Cl)c(Cl)c2)c2ccccc21 (stereo in doubt; 84)	26 µmol/kg
CNC1CC(c2ccc(F)c(Cl)c2)c2ccccc21 (stereo in doubt; 70)	30 µmol/kg
Clc1ccc(C2CC(NCc3ccccc3)c3ccccc32)cc1Cl (stereo in doubt; 94)	207 µmol/kg
CCCN(CCC)C1CC(c2ccc(Cl)c(Cl)c2)c2ccccc21 (stereo in doubt; 89)	> 100 µmol/kg
CCN(CC)C1CC(c2ccc(Cl)c(Cl)c2)c2ccccc21 (stereo in doubt; 86)	204 µmol/kg

Compound	ED50
CN(C)C1CC(c2ccc(Cl)c(Cl)c2)c2ccccc21 (stereo not drawn)	5 µmol/kg and 10 µmol/kg
CN(C)C1CC(c2cccc(Cl)c2)c2ccccc21 (stereo in doubt; 40)	43 µmol/kg
CN(C)C1CC(c2ccc(F)cc2)c2ccccc21 (stereo in doubt; 33)	45 µmol/kg
CN(C)C1CC(c2ccc(F)cc2)c2ccc(F)cc21 (stereo not drawn)	> 29 µmol/kg and 21 µmol/kg
CN(C)C1CC(c2ccc(Cl)cc2)c2ccccc21 (stereo in doubt; 63)	14 µmol/kg
CN(C)C1CC(c2ccc(F)cc2)c2ccc(C(F)(F)F)cc21 (stereo in doubt; 57)	123 µmol/kg
CNC1CC(c2ccc(Cl)cc2Cl)c2ccccc21 (stereo in doubt; 74)	71 µmol/kg
CNC1CC(c2ccc(Cl)c(Cl)c2)c2ccc(F)cc21 (stereo in doubt; 50)	27 µmol/kg
CN1CCN(C2CC(c3ccc(Cl)c(Cl)c3)c3ccccc32)CC1 (single isomer, unassigned; (-))	> 92 µmol/kg
CN(C)C1CC(c2ccc(F)cc2)c2ccccc21 (stereo in doubt; 61)	25 µmol/kg
CN(C)C1CC(c2cccc(Cl)c2)c2ccccc21 (stereo in doubt; 67)	78 µmol/kg
Clc1ccc(C2CC(N3CCCC3)c3ccccc32)cc1Cl (stereo in doubt; 98)	161 µmol/kg
CN(C)C1CC(c2ccc(Cl)cc2Cl)c2ccccc21 (stereo in doubt; 75)	19 µmol/kg
CNC1CC(c2ccc(Br)cc2)c2ccccc21 (stereo in doubt; 36)	8.8 µmol/kg
CCN(CC)C1CC(c2ccc(Cl)c(Cl)c2)c2ccccc21 (stereo in doubt; 85)	19 µmol/kg
CN(C)C1CC(c2ccc(F)c(F)c2)c2ccccc21 (stereo not drawn)	73 µmol/kg and 42 µmol/kg
CCCN(CCC)C1CC(c2ccc(Cl)c(Cl)c2)c2ccccc21 (stereo in doubt; 90)	> 100 µmol/kg
CN(C)C1CC(c2ccc(Cl)cc2)c2ccccc21 (stereo in doubt; 35)	48 µmol/kg
CCNC1CC(c2ccc(Cl)c(Cl)c2)c2ccccc21 (stereo in doubt; 83)	26 µmol/kg
CNC1CC(c2ccc(Cl)cc2)c2ccccc21 (stereo not drawn)	34 µmol/kg and 22 µmol/kg

Compound	ED50
CNC1CC(c2ccc(F)cc2)c2ccccc21 (stereo in doubt; 60)	72 µmol/kg
Clc1ccc(C2CC(N3CCCCC3)c3ccccc32)cc1Cl (stereo in doubt; 99) [listing 1 of 2 here]	> 209 µmol/kg
CN(C)C1CC(c2ccc(Cl)c(Cl)c2)c2ccc(F)cc21 (stereo in doubt; 51)	20 µmol/kg
Clc1ccc(C2CC(N3CCCC3)c3ccccc32)cc1Cl (stereo in doubt; 97)	> 108 µmol/kg
CNC1CC(c2cccc(Cl)c2)c2ccccc21 (stereo in doubt; 66)	124 µmol/kg
CN1CCN(C2CC(c3ccc(Cl)c(Cl)c3)c3ccccc32)CC1 (single isomer, unassigned; (+)-102) [listing 1 of 2 here]	> 89 µmol/kg
CNC1CC(c2ccc(Br)cc2)c2ccccc21 (stereo in doubt; 64)	6.6 µmol/kg
CN(C)C1CC(c2ccc(Cl)c(Cl)c2)c2ccc(F)cc21 (stereo in doubt; 77)	29 µmol/kg
Clc1ccc(C2CC(N3CCCCC3)c3ccccc32)cc1Cl (stereo in doubt; 100)	> 209 µmol/kg
CCCNC1CC(c2ccc(Cl)c(Cl)c2)c2ccccc21 (stereo in doubt; 87)	87 µmol/kg
CN(C)C1CC(c2ccc(Br)cc2)c2ccccc21 (stereo in doubt; 65)	12 µmol/kg
CNC1CC(c2ccc(F)c(F)c2)c2ccccc21 (stereo in doubt; 41)	22 µmol/kg
CN(C)C1CC(c2ccccc2)c2ccccc21 (stereo in doubt; 31)	> 35 µmol/kg
CN(C)C1CC(c2ccc(F)c(Cl)c2)c2ccccc21 (stereo in doubt; 71)	51 µmol/kg
CN(C)C1CC(c2ccc(F)c(Cl)c2)c2ccccc21 (stereo in doubt; 44)	37 µmol/kg
CN(C)C1CC(c2ccc(Br)cc2)c2ccccc21 (stereo in doubt; 37)	8.4 µmol/kg
CNC1CC(c2ccc(F)cc2)c2ccccc21 (stereo in doubt; 32)	> 144 µmol/kg
CN1Cc2c(N)cccc2C(c2ccccc2)C1 (stereo not drawn)	> 56 µmol/kg

Molecular target: Sodium-dependent dopamine transporter (Rattus norvegicus, UniProt P23977)
Sequence (P23977 whole entry): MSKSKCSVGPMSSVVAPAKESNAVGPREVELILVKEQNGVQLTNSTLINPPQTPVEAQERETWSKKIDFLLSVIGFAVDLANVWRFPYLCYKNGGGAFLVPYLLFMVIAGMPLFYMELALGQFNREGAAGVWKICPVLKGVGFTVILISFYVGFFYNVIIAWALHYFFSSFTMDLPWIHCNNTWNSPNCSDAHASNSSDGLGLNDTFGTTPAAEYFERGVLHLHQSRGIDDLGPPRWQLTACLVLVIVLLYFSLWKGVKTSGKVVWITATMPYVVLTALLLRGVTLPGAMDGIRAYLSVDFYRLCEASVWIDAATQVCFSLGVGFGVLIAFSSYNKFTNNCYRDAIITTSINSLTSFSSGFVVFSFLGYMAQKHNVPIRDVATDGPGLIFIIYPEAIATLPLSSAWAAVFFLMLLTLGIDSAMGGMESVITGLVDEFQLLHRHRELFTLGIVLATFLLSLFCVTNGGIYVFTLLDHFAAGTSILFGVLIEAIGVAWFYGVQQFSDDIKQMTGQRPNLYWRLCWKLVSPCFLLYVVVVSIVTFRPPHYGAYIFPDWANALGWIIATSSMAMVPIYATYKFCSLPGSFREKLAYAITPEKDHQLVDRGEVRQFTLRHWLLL
Experiment: Inhibition of dopamine uptake in rat synaptosomal fraction
Format: functional
Details: not given

Compound	IC50 [nM]
Clc1ccc(C2CC(N3CCCCC3)c3ccccc32)cc1Cl (stereo in doubt; 99) [listing 2 of 2 here]	720
CN1CCN(C2CC(c3ccc(Cl)c(Cl)c3)c3ccccc32)CC1 (single isomer, unassigned; (+)-102) [listing 2 of 2 here]	1700

Molecular target: Norepinephrine transporter (Rattus norvegicus, UniProt Q9WTR4)
Sequence (Q9WTR4 whole entry): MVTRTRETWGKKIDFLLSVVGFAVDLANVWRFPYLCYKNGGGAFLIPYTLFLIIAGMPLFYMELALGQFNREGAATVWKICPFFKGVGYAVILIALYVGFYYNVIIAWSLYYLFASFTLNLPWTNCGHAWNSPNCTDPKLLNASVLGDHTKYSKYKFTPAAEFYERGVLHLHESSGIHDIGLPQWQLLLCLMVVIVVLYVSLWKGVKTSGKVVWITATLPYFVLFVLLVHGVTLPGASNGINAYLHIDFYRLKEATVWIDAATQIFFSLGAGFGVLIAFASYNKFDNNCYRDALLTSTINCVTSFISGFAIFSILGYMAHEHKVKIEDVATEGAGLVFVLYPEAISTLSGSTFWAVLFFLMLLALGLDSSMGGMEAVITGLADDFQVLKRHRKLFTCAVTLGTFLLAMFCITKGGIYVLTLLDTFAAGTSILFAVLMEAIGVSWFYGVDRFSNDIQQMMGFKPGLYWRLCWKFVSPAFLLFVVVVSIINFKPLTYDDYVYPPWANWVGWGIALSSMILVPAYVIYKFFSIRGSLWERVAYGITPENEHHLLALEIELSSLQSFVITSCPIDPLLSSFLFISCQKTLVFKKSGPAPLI
Experiment: Inhibition of noradrenaline uptake in rat synaptosomal fraction
Format: functional
Details: not given
Outline: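 Synaptosomal uptake of DA, NE or 5-HT measured. The IC50 is in nM and is the mean of at least two determinations, each using five test concentrations in triplicate.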

Compound	IC50 [nM]
CN(C)C1CC(c2ccc(Cl)c(Cl)c2)c2ccccc21.Cl (stereo not drawn)	2.4

Organism: Mus musculus
Experiment: Antagonistic activity against tetrabenazine-induced ptosis in mice.
Format: functional
Details: not given
Outline: as §1

Compound	ED50 [µmol/kg]
CN(C)C1CC(c2ccc(F)c(Cl)c2)c2ccccc21.Cl (stereo in doubt; 44)	4.5
CNC1CC(c2ccc(F)c(Cl)c2)c2ccccc21.Cl (stereo in doubt; 70)	32
CNC1CC(c2ccc(F)c(Cl)c2)c2ccccc21.Cl (stereo in doubt; 43)	12
CN(C)C1CC(c2ccc(F)c(Cl)c2)c2ccccc21.Cl (stereo in doubt; 71)	13
Cl.Clc1ccc(C2CC(NCCc3ccccc3)c3ccccc32)cc1Cl (stereo not drawn)	33
Clc1ccc(C2CC(NCCc3ccccc3)c3ccccc32)cc1Cl (stereo not drawn) [listing 2 of 2 here]	>85

Same assay, conditions: Mus musculus; read-out: ED50

Compound	ED50 [µmol/kg]
CCCNC1CC(c2ccc(Cl)c(Cl)c2)c2ccccc21 (stereo in doubt; 88) [listing 2 of 2 here]	> 112
